Hits are enriched below; roughly 4% of the tested compounds scored in any of these assays.
PHOSPHO1 block: PHOSPHO1 (human) inhibition; Q8TCT1; recombinant PHOSPHO1, absorbance phosphatase assay; inhibition, % at 13.3 µM; 290,000 compounds, 1.1% hits; AID 1565; in the data active means inhibition above about 60%
KCNK3 inh: human KCNK3 channel inhibition, primary screen; 340,000 compounds, 0.84% hits; B-score at 10 µM; O14649; AID 602410; CHO-KCNK3 thallium flux, FluxOR fluorescence; active compounds read low;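 active means B-score under library mean minus 4 SD, starting fluorescence ratio at most library mean plus 5 SD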;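 further: more negative B-score means stronger inhibition of thallium flux through KCNK3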
KCNQ1 act: potentiates or activates the human KCNQ1 potassium channel; P51787; CHO-K1 KCNQ1, thallium flux FluxOR fluorescence; active compounds read high; B-score at 10 µM; 310,000 compounds, 0.35% hits; AID 2648;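 active means fluorescence ratio B-score, a plate-corrected score, at least three library SD, with initial intensity B-score within 5 SD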
Target sequence (P51787 whole entry, looked up): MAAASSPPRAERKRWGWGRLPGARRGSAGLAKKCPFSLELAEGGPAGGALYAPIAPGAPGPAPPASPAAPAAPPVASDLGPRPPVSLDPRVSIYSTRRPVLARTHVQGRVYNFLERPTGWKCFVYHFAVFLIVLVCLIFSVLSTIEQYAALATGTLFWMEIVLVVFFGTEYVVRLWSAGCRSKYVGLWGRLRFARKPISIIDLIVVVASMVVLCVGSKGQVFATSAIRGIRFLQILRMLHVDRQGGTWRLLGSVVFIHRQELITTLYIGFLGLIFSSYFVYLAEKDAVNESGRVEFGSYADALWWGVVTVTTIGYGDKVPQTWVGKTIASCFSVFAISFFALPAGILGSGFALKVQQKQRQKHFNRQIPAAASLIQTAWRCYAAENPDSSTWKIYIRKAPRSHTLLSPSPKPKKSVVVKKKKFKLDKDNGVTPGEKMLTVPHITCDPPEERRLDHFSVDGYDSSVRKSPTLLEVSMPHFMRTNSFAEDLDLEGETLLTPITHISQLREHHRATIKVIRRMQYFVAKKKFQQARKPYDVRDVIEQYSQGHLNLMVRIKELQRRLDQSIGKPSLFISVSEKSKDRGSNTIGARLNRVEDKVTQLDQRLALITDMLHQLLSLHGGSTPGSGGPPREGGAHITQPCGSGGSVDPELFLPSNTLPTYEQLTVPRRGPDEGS
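Test system: CHO-K1 cells stably expressing KCNQ1 / Medium: assay buffer / Also added: depolarizing K+/Tl+ stimulus, K2SO4 and Tl2SO4 each 12.5 mM in 5x stock / Incubation: 90 min dye loading and 20 min compound exposure, both at room temperature / Signal: thallium influx via FluxOR fluorescence, kinetic imaging / Evaluation: B score of baseline-normalized fluorescence ratio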
KCNQ1 inh: inhibitors of human KCNQ1 potassium channel | CHO-K1 KCNQ1, FluxOR thallium flux fluorescence; active compounds read high | B-score at 10 µM | 310,000 compounds, 1.3% hits;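 active means compounds whose thallium flux B-score, printed positive for inhibition, exceeds three library SD while starting fluorescence stays within three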;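 further: channel opened by potassium depolarization with thallium stimulus after 20 min compound exposure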
hERG protect: compounds protecting human hERG from proarrhythmic drug block. CHO-hERG, FluxOR thallium flux, dofetilide IC70 present. Q12809. 310,000 compounds, 0.51% hits. AID 1511. activation (rescue from dofetilide block), less the hit threshold, % at 10 µM;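 active means activation above the mean of controls blocked by dofetilide plus 5 SD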;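 further: thallium influx through hERG after potassium depolarization seen as dye fluorescence rise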
KCNK9 block: inhibitors of human KCNK9 two-pore domain potassium channel | Q9NPC2 | HEK293 KCNK9, FluxOR thallium flux fluorescence; active compounds read low | B-score at 10 µM | 310,000 compounds, 1.2% hits | AID 488922;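 active means ratio B-score over 3 SD below the library mean, with starting fluorescence within 5 SD of its mean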;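 further: negative B-score means less thallium flux so channel inhibition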
* = called active by the depositor; i = inactive; . = no result given.

SMILES | PHOSPHO1 block | KCNK3 inh | KCNQ1 act | KCNQ1 inh | hERG protect | KCNK9 block
O=Cc1cc(N=Nc2cccc(C(=O)O)c2)ccc1O | 53.0 | i | i | i | -17.1 | i
Cc1cc(NC(=O)c2cc(-c3ccncc3)nc3ccccc23)ccc1Br | . | -13* | . | . | . | .
CCOC(=O)c1[nH]cc(-c2ccccc2)c1N1CCOCC1 | 79.6* | i | . | . | . | .
CC(C)CNC(=S)NNC(=O)c1csc2c1CCC(C)C2 (centres undefined) | 83.5* | i | i | i | -8.4 | i
O=C1C(=O)c2c(ccc3ccccc23)-c2ccccc21 | . | i | . | . | . | .
COc1ccc(-c2oc3ccccc3c(=O)c2OC(C)=O)cc1 | -12.3 | i | 41* | i | 4.5 | i
Cc1ccc(Cn2ccsc2=NC(=O)COC(=O)c2ccc(O)cc2O)cc1 | 23.8 | i | i | i | -5.0 | i
CCCCCCn1c2c(c(=N)c3c1CCC3)CCC2 | -13.6 | i | i | 6* | -26.3 | i
CCOc1ccc(N2C(=O)CC(Sc3nc4ccc(OCC)cc4s3)C2=O)cc1 (centres undefined) | . | i | i | i | -8.6 | i
CCCCOc1ccccc1NC(=O)Cn1c(-c2nonc2N)nc2ccccc21 | 9.7 | -8.84* | i | i | -9.4 | i
CCn1c(CSCc2ccc(C)cc2)nnc1SCC(=O)NCc1ccccc1 | -21.7 | i | i | i | -20.4 | i
CC(=O)NS(=O)(=O)c1ccc(NC(=O)CSc2ccc(Cl)cc2)cc1 | 20.8 | . | i | i | -1.5 | i
Cc1ccc2nc(N3C(=O)C(O)=C(C(=O)c4ccco4)C3c3cccs3)sc2c1 (centres undefined) | 86.2* | i | i | i | -14.2 | i
CCNC(=S)NNC(=O)c1cc(-c2cccc(C)c2)nc2ccccc12 | 71.9* | i | i | i | -2.2 | i
CCOc1ccc2nc(/N=C/c3c(C)[nH]n(-c4ccccc4)c3=O)sc2c1 | 0.7 | i | 55* | i | 57.5* | i
S=C(NCCCc1ccccc1)Nc1ccccc1 | 13.0 | i | i | i | -5.1 | i
O=C(Nc1ccccc1C(=O)Nc1ccccn1)c1cccc([N+](=O)[O-])c1 | 44.1 | i | i | i | 6.0* | i
O=C(O)C1CC=CCC1C(=O)NCc1ccc2c(c1)OCO2 (centres undefined) | 2.5 | i | i | i | -17.7 | i
COc1cc(NC(=S)NCc2cccnc2)cc(OC)c1OC | 62.8* | i | i | i | -13.3 | i
Cc1ccc(S(=O)(=O)N(C)c2ccc(OC(=O)c3cccs3)cc2)cc1 | . | -9.53* | . | . | . | .
O=C(Nc1cccc(-c2ccccc2)c1)N1CCN(C(=O)Nc2cccc(-c3ccccc3)c2)CC1 | 28.5 | i | i | i | -14.7 | i
O=[N+]([O-])c1c(Nc2ccccn2)cc(Cl)c2nonc12 | 17.7 | i | i | 11* | -12.4 | -6.88*
O=[N+]([O-])c1ccc2nc(-c3ccc(Cl)cc3)[nH]c2c1 | 3.8 | i | i | 6* | -8.1 | i
CC(OC(=O)/C(C#N)=C/c1ccc(N(C)C)cc1)C(=O)NCc1ccco1 (centres undefined) | . | i | i | 7* | -11.1 | i
Brc1cccc(-c2nnc3sc(CNCc4ccco4)cn23)c1 | 82.8* | i | i | i | -10.1 | i
SMILES | PHOSPHO1 block | KCNK3 inh | KCNQ1 act | KCNQ1 inh | hERG protect | KCNK9 block
CCCC1CCc2c(sc(N)c2C(N)=O)C1 (centres undefined) | 95.4* | i | i | i | -6.2 | i
O=C(CSc1nnc(-c2ccccn2)n1Cc1ccco1)c1ccc(-c2ccccc2)cc1 | 77.0* | i | i | i | -14.2 | i
CCSc1nc2sc3c(c2c(=O)[nH]1)CC(C)(CC)OC3 (centres undefined) | 4.1 | i | i | i | -5.9 | i
CCCNC(=O)c1onc(CSc2ccccc2)c1C(=O)NCCC | . | i | i | i | -11.1 | i
CC(C)n1c(=S)[nH]c2c1c(=O)[nH]c(=O)n2C | 62.0* | i | i | i | -2.2 | i
CCN1/C(=C\C=C(C(C)=O)C(C)=O)Sc2ccccc21 | 5.9 | i | i | 8* | -22.4 | i
Cc1ccc(C(=O)N2CCC(C(=O)c3ccc(F)cc3)CC2)cc1 | . | i | . | . | . | .
CCN(CC)S(=O)(=O)c1cccc(C(=O)/C=C2/N(C)c3ccccc3C2(C)C)c1 | -12.0 | i | i | i | -15.0 | -7.71*
CC1(C)C(=O)NCCN1C(=O)CSc1nccc(-c2ccc(Br)cc2)n1 | -5.8 | i | i | i | -6.5 | i
CC(=O)C1=NN(c2ccccc2)C(c2cccs2)N1c1ccccc1 (centres undefined) | -4.2 | . | i | 8* | -8.8 | -7.58*
CCCCn1c(N)c(N(CCOC)C(=O)c2c(-c3ccccc3)noc2C)c(=O)[nH]c1=O | . | i | i | i | -16.5 | i
N#CC1=C(S)N=C(N)C(c2nc(-c3ccccc3)cs2)C12CCCC2 (centres undefined) | 42.7 | i | i | i | -8.5 | i
COc1cc(OC)cc(C(=O)NNC(=O)c2ccc(S(=O)(=O)N3CC(C)OC(C)C3)cc2)c1 (centres undefined) | 42.1 | i | i | i | -8.6 | i
COC(=O)C(C(=O)OC)c1ccc(-n2cccc2)cc1 | 42.8 | i | i | i | -7.2 | i
Cc1ccc(NC(=S)N(CCCN2CCCC2)Cc2cccn2Cc2ccc(Cl)cc2)cc1Cl | -12.6 | i | i | 7* | -12.1 | i
CCCC1CCC(c2ccc(C(N)=O)cc2)CC1 (centres undefined) | 52.9 | i | i | i | -2.3 | i
COc1ccc(CSc2ccc(-c3nc4ccccn4c3NCc3ccccc3)cc2OC)cc1 | . | i | i | 6* | -7.4 | i
COc1cccc(C(=O)COc2ccc3c(C)c(Cc4ccccc4)c(=O)oc3c2C)c1 | -4.6 | . | i | i | -6.2 | i
CC(=O)N1N=C(c2cccc([N+](=O)[O-])c2)OC1c1ccccc1Cl (centres undefined) | 41.9 | i | i | i | -7.0 | i
O=C(CCCc1nc2ccccc2s1)NCc1ccccc1 | 23.6 | i | i | i | -8.3 | i

Assay outcomes deposited in PubChem BioAssay by several laboratories.
